In ChEMBL document CHEMBL1629572 (Antimicrob Agents Chemother, 2009):

How the values were obtained:
[1] = Inhibition of Influenza B virus (B/Aichi/3/2006(Victoria)) neuraminidase after 30 mins by fluorescence analysis
Outline: (§1)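 Virus NA source was mixed with compound in 32.5 mM MES-NaOH pH 6.5 with 4 mM CaCl2 and preincubated 10 min at room temperature. Reaction ran 30 min at room temperature with 100 μM (final) 4-MU-NANA. Fluorescence was read at ex 360/em 460 nm, in triplicate. IC50 came from linear regression of residual activity against log concentration, using concentrations giving 10–90% residual activity.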

[2] = Inhibition of Influenza B virus (B/Shiga/17/2002(Victoria)) neuraminidase after 30 mins by fluorescence analysis; outline: as §1
Neuraminidase [3] = target: T1, Neuraminidase (Influenza A virus, UniProt B4URF0); experiment: Inhibition of Influenza A virus (A/Aichi/193/2004(H1N1)) neuraminidase after 30 mins by fluorescence analysis
Neuraminidase [4] = target: T1, Neuraminidase; experiment: Inhibition of Influenza A virus (A/Puerto Rico/8/1934(H1N1)) neuraminidase after 30 mins by fluorescence analysis
Neuraminidase [5] = target: T1, Neuraminidase; experiment: Inhibition of Influenza A virus (A/Saitama/80/2003(H3N2)) neuraminidase after 30 mins by fluorescence analysis
Neuraminidase [6] = target: T1, Neuraminidase; experiment: Inhibition of Influenza A virus (A/Wisconsin/67/2005(H3N2)) neuraminidase after 30 mins by fluorescence analysis
[7] = Inhibition of Influenza B virus (B/Yamagata/113/2005(Yamagata)) neuraminidase after 30 mins by fluorescence analysis; outline: as §1
Neuraminidase [8] = target: T1, Neuraminidase; experiment: Inhibition of Influenza A virus (A/Singapore/1/1957(H2N2)) neuraminidase after 30 mins by fluorescence analysis
[9] = Inhibition of Influenza B virus (B/Tokushima/1/2003(Victoria)) neuraminidase after 30 mins by fluorescence analysis; outline: as §1
Neuraminidase [10] = target: T1, Neuraminidase; experiment: Inhibition of Influenza A virus (A/Wellington/1/2004(H3N2)) neuraminidase after 30 mins by fluorescence analysis
Neuraminidase [11] = target: T1, Neuraminidase; experiment: Inhibition of Influenza A virus (A/Tokushima/1/2005(H3N2)) neuraminidase after 30 mins by fluorescence analysis
Neuraminidase [12] = target: T1, Neuraminidase; experiment: Inhibition of Influenza A virus (A/Wyoming/03/2003(H3N2)) neuraminidase after 30 mins by fluorescence analysis
Neuraminidase [13] = target: T1, Neuraminidase; experiment: Inhibition of Influenza A virus (A/Shiga/5/2002(H3N2)) neuraminidase after 30 mins by fluorescence analysis
Neuraminidase [14] = target: T1, Neuraminidase; experiment: Inhibition of Influenza A virus (A/duck/England/1/1956(H11N6)) neuraminidase after 30 mins by fluorescence analysis
Neuraminidase [15] = target: T1, Neuraminidase; experiment: Inhibition of Influenza A virus (A/seal/Massachusetts/1/1980(H7N7)) neuraminidase after 30 mins by fluorescence analysis
[16] = Inhibition of Influenza B virus (B/Ohio/01/2005(Victoria)) neuraminidase after 30 mins by fluorescence analysis; outline: as §1
Neuraminidase [17] = target: T1, Neuraminidase; experiment: Inhibition of Influenza A virus (A/Yamagata/83/2006(H1N1)) neuraminidase after 30 mins by fluorescence analysis
[18] = Inhibition of Influenza B virus (B/Malaysia/2506/2004(Victoria)) neuraminidase after 30 mins by fluorescence analysis; outline: as §1

T1 sequence (B4URF0 whole entry): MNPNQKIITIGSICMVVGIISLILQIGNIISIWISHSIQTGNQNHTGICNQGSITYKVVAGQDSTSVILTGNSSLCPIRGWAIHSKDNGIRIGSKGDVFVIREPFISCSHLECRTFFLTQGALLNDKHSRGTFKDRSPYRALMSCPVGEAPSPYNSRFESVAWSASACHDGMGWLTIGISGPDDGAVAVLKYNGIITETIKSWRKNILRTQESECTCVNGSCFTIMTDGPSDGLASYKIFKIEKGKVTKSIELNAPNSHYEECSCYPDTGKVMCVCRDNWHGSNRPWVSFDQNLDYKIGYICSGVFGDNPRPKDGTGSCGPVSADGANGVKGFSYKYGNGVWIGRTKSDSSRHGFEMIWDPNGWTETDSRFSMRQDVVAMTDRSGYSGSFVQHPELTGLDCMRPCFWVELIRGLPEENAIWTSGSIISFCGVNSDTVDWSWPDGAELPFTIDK

SMILES: CCCCCCCC(=O)OC[C@@H](O)[C@@H](OC)[C@@H]1OC(C(=O)O)=C[C@H](NC(=N)N)[C@H]1NC(C)=O [LANINAMIVIR OCTANOATE]
- IC50 [1]: 13800 nM
- IC50 [2]: 7680 nM
- IC50 (Neuraminidase [3]): 983 nM
- IC50 (Neuraminidase [4]): 931 nM
- IC50 (Neuraminidase [5]): 39.2 nM
- IC50 (Neuraminidase [6]): 187 nM
- IC50 [7]: 3500 nM
- IC50 (Neuraminidase [8]): 128 nM
- IC50 [9]: 13800 nM
- IC50 (Neuraminidase [10]): 157 nM
- IC50 (Neuraminidase [11]): 131 nM
- IC50 (Neuraminidase [12]): 114 nM
- IC50 (Neuraminidase [13]): 64.2 nM
- IC50 (Neuraminidase [14]): 262 nM
- IC50 (Neuraminidase [15]): 142 nM
- IC50 [16]: 12800 nM
- IC50 (Neuraminidase [17]): 733 nM
- IC50 [18]: 11100 nM
